Measurements as given in article PMC6800648 (Cell chemical biology, 2019).
Blank lines part the entries; values can stand above or below the molecule they belong to. Numbered stars: 1 amine (or outer) side, 2 acyl side, 3 side chain; on linkers, the order of the positions; unused ones are H or OH. Square brackets hold non-standard residues; d marks the D form. Peptide text beside a SMILES is read from it. * marks the point of attachment. NH(CH2CH2O)11C2H4NHBiotinyl = O=C(CCCC[C@@H]1SC[C@@H]2NC(=O)N[C@@H]21)NCCOCCOCCOCCOCCOCCOCCOCCOCCOCCOCCOCCN*; Lys(Me,2-norbornyl) = CN(CCCC[C@H](N)C(=O)O)C1CC2CCC1C2; X10 = CN(CCCC[C@H](N[*:1])C(=O)[*:2])C1C2CC3CC(C2)CC1C3; Benzoyl(4-tBu) = CC(C)(C)c1ccc(C(=O)*)cc1

Experiments:
[1] = tested on: 120 purified Kme reader domains; test: Chromatin-associated domain array; type: binding; settings: biotinylated ligand, fluorescently tagged streptavidin visualization
canonical PRC1 complex = test: Chemiprecipitation; type: binding, human; settings: PC3 cell lysates, western blot
In short: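 PC3 cells in DMEM/F12 plus 10% FBS were grown to 80–90% confluency, trypsinised, PBS-washed twice, and lysed fresh or after flash freezing. Lysates were pulled down with biotinylated test compounds. Beads were boiled in Laemmli buffer at 95 °C for 3 min, with 1% input. Proteins were separated by SDS-PAGE and blotted to PVDF. Primary antibody overnight at 4°C; infrared secondaries (1:10,000).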

[2] = Solubility observed in the Polycomb in-vivo Assay; settings: above 30 mM in the Polycomb in-vivo Assay
CBX7 = biological target: T1, CBX7 (Mus musculus, UniProt Q8VDS3); test: Polycomb in-vivo Assay; type: cell-based
T1 sequence (Q8VDS3 2-69 limits assumed): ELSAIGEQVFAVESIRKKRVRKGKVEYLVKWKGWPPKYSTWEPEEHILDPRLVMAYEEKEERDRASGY

[3] = biological target: T2, CBX6 chromodomain (residues 8–65 of NP_055107) (UniProt O95503 8-65); test: ITC
T2 sequence (looked up): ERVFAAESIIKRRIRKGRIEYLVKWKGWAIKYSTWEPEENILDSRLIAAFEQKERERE

[4] = biological target: T3, CDYL2 chromodomain (residues 1–75 of NP_689555) (UniProt Q8N8U2 1-75); test: ITC
T3 sequence (looked up): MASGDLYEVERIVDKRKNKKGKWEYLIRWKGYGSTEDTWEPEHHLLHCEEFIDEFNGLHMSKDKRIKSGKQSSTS

[5] = biological target: T4, CBX2 chromodomain (residues 9–66 of NP_005180) (UniProt Q14781-1 9-66); test: ITC
T4 sequence (looked up): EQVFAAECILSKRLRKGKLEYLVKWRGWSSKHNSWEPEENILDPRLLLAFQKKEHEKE

CBX7 chromodomain = CBX7 chromodomain (UniProt O95931 8-62); test: fluorescence polarization

Molecule: CC(C)C[C@H](NC(=O)[C@H](C)NC(=O)[C@H](Cc1ccccc1)NC(=O)c1ccc(C(C)(C)C)cc1)C(=O)N[C@@H](CCCCN(C)C1CC2CCC1C2)C(=O)N[C@@H](CO)C(=O)NCCOCCOCCOCCOCCOCCOCCOCCOCCOCCOCCOCCNC(=O)CCCC[C@@H]1SC[C@@H]2NC(=O)N[C@@H]21 (stereo partly drawn) [UNC5355, N-((2S,5S,8S,11S,14S)-11-(4-(bicyclo[2.2.1]heptan-2-yl(methyl)amino)butyl)-14-(hydroxymethyl)-8-isobutyl-5-methyl-3,6,9,12,15,53-hexaoxo-57-((3aS,4S,6aR)-2-oxohexahydro-1H-thieno[3,4-d]imidazol-4-yl)-1-phenyl-19,22,25,28,31,34,37,40,43,46,49-undecaoxa-4,7,10,13,16,52-hexaazaheptapentacontan-2-yl)-4-(tert-butyl)benzamide] ({Benzoyl(4-tBu)}-FAL[Lys(Me,2-norbornyl)]S-{NH(CH2CH2O)11C2H4NHBiotinyl})
- selectivity profile on CADOR microarray [1]: binding interactions were only detected for all five Polycomb CBX chromodomains and a small subset of CDY chromodomains
- pulldown of CBX2 and CBX6 (canonical PRC1 complex): not detected
- pulldown of canonical PRC1 components (CBX4, CBX7, CBX8, RING1B, BMI1) (canonical PRC1 complex): all five components previously mentioned were similarly pulled down

- solubility in this assay [2]: markedly poor solubility
- EC50 (CBX7): 1020 ± 175 nM
Molecule: COC(=O)[C@H](CO)NC(=O)[C@H](CCCCN(C)C1C2CC3CC(C2)CC1C3)NC(=O)[C@H](CC(C)C)NC(=O)[C@H](C)NC(=O)[C@H](Cc1ccccc1)NC(=O)c1ccc(C(C)(C)C)cc1 (stereo partly drawn) [UNC6373, methyl N^6-((1S,3S,5S,7S)-adamantan-2-yl)-N^2-(4-(tert-butyl)benzoyl)-L-phenylalanyl-L-alanyl-L-leucyl-N^6-methyl-L-lysyl-L-serinate] ({Benzoyl(4-tBu)}-FAL[X10]S-OMe)

- fold selectivity for CBX4/7 over CBX6 [3]: 9 fold
- fold selectivity for CBX4/7 over CDYL2 [4]: 8 fold
- fold selectivity for CBX4/7 over CBX2 [5]: 28 fold
B1: UNC4976 (peptide)
peptide: FALKS
modifications: N-terminal 4-(tert-butyl)benzoyl cap on Phe1; Lys4 is N6-(bicyclo[2.2.1]heptan-2-yl)-N6-methyl-L-lysine (N6-methyl-N6-norbornyl lysine); C-terminal methyl ester on Ser5

Molecule: UGGAGUUGCGUUCCA (structured_RNA) [FAM-ANRIL-RNA (ANRIL Loop C) FP probe]
- binding signal (CBX7 chromodomain): 4 fold affinity (alpha)
